Test results published in publication PMC4981245 (ACS chemical biology, 2016).
Entries after “also recorded” stand apart in the source; their conditions may differ. Where two headings read alike, the source gives them in different places.

Assays:
mGlu5 [1] = molecular target: T1, mGlu5 (Rattus norvegicus, UniProt P31424); assay: Agonist Ca2+ mobilization after acute NAM exposure and extensive washes; format: cell-based; details: for ΔEmax: change after azido-alkyne 8 (1uM)
mGlu5 [2] = molecular target: T1, mGlu5; format: binding; details: for [3H]mPEPy binding after pretreatment, three (5 min) washes: 1 μM pretreatment
In short: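 Whole HEK293A-mGlu5-low cells plated at ~200 000 cells/well on poly-D-lysine. Test compound (1 μM) applied 10 min at RT, with or without UV. Washed either 3 × 5 min or 5 × 1 h at RT in Ca2+ assay buffer. Then ~2 nM [3H]mPEPy for 1 h at RT, ice-cold 0.9% NaCl washes, 0.2 M NaOH lysis overnight, liquid scintillation counting.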

mGlu5 [3] = molecular target: T1, mGlu5; assay: [3H]mPEPy inhibition binding, membranes from HEK293A-mGlu5-low; details: for displacement of [3H]mPEPy binding, incubation time 4 h: equilibration time extended to 4 h
In short: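 HEK293A-mGlu5-low membranes with ~2 nM [3H]mPEPy and test compound (0.3 nM–30 μM) in Ca2+ assay buffer, RT, 1 h initially, extended to 4 h. […] Filtration on GF/B, ice-cold 0.9% NaCl/50 mM Tris pH 7.4 washes, scintillation counting.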

mGlu5 [4] = molecular target: T1, mGlu5; assay: Agonist activity in mGlu5 intracellular Ca2+ mobilization; format: cell-based; details: absence of glutamate
mGlu5 [5] = molecular target: T1, mGlu5; format: cell-based; details: for EC80 glutamate inhibition hill slope: HEK293A-mGlu5-low
mGlu5 [6] = molecular target: T1, mGlu5; assay: Modulation of glutamate concentration-response curves for Ca2+ mobilization; format: cell-based

T1 sequence (P31424 21-1203): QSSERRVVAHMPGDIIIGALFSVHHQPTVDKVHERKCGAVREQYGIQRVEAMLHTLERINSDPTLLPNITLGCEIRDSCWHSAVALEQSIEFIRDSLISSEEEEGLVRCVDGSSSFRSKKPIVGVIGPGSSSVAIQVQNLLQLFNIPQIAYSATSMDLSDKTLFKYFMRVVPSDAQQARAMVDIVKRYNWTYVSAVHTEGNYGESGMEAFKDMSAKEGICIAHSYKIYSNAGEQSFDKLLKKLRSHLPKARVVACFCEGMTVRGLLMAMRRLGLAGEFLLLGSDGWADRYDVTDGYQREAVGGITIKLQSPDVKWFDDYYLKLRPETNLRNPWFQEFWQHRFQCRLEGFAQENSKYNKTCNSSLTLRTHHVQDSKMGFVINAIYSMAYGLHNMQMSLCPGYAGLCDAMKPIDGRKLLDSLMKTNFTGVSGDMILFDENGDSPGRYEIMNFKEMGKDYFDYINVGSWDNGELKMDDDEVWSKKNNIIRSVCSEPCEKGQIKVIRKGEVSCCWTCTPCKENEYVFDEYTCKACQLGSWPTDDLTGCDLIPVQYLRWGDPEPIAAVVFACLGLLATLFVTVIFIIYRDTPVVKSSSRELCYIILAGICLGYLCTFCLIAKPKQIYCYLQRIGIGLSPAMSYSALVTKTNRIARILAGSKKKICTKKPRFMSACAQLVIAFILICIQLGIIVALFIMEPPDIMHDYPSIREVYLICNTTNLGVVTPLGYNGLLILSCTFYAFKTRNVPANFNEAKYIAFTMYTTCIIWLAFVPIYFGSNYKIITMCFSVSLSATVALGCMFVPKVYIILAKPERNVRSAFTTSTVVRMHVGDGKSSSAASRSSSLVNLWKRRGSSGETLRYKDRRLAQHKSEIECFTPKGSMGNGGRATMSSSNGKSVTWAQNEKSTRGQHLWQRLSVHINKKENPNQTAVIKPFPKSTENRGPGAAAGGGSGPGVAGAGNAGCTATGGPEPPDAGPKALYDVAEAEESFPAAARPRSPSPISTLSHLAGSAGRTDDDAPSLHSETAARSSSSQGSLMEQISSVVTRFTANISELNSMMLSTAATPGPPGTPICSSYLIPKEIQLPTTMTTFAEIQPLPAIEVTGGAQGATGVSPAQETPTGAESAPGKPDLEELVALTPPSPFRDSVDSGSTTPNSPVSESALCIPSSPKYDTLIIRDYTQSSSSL

## C[C@@H](NC(=O)c1ccc(C#Cc2cccc(F)c2)cn1)C(C)(C)O [VU0424465]
mGlu5 [1]; HEK293A-mGlu5-low, untreated
  pEC50 (untreated): 6.60 ± 0.18
mGlu5 [1]
  ΔEmax: −18.3 ± 10.8 percentage of the maximum response to glutamate
mGlu5 [1]; equilibrium dissociation constant of the agonist, receptor depletion with azido-alkyne 8 (1uM)
  pKA: 6.17 ± 0.25
mGlu5 [1]; treated with azido-alkyne 8 (1uM)
  pEC50 (treated): 6.11 ± 0.23

## N[C@@H](CCC(=O)O)C(=O)O [glutamate]
mGlu5 [1]
  ΔEmax: −46.3 ± 18.3 percentage of the maximum response to glutamate

## COc1cc(O)c(C(=O)c2ccccc2)cc1S(=O)(=O)O [compound 4]
mGlu5 [2]
  [3H]mPEPy binding after pretreatment, three (5 min) washes: significantly reduced
mGlu5 [2]; absence of UV irradiation
  [3H]mPEPy binding after extensive wash protocol (five 1 h washes): concentration-dependently inhibited
mGlu5 [3]
  Ki: 25.1 nM
  displacement of [3H]mPEPy binding, incubation time 4 h: complete displacement; also recorded: fully displaced
mGlu5 [3]; initial assay conditions
  displacement of [3H]mPEPy binding: incomplete displacement
mGlu5 [3]; radioligand inhibition binding
  fold higher mGlu5 binding affinity relative to lead NAM 2: 2 fold
mGlu5 [4]
  intrinsic agonist activity at mGlu5: No evidence of agonist activity; also recorded: no intrinsic agonist activity
mGlu5 [5]
  IC50: 647 nM
  Kb: 891 nM
  fold less potent than lead NAM 2 at inhibiting EC80 glutamate response: ~ 5 fold
  EC80 glutamate inhibition hill slope: −0.91 ± 0.23
mGlu5 [6]
  fold increase of affinity estimate with 30 min versus 1 min preincubation: ~ 10 fold
mGlu5 [6]; 1 min pre-exposure
  effect on glutamate maximal functional response: complete inhibition
mGlu5 [6]; affinity estimate pKB, 30 min preincubation, photoprobe preincubation 30 min
  Kb: 36.3 nM
mGlu5 [6]; allosteric interaction assay, 1 min
  affinity estimate (pKB) fold difference to benzyl ether derivative 3: ≤ 5 fold
Purified mGlu5; absence of a competitor, versus vehicle
  Cy5.5 in-gel fluorescence of mGlu5 dimer band: significantly increase

## Cc1cccc(C#Cc2ccccc2)n1 [6 (MPEP), MPEP, reference compound]
mGlu5 [2]
  [3H]mPEPy binding after pretreatment, three (5 min) washes: reduced [^3H]mPEPy binding to a similar extent
mGlu5 [1]; 10 min exposure followed by five extended washes
  effect of pre-exposure on potency or maximal response to glutamate or VU0424465: no effect
mGlu5 [3]
  displacement of [3H]mPEPy binding, incubation time 4 h: no effect
mGlu5 [5]
  EC80 glutamate inhibition hill slope: −1.53 ± 0.18
mGlu5 [5]; operational model of allosterism applied to EC80 glutamate inhibition curves
  EC80 glutamate inhibition pKB: 7.97 ± 0.16
Purified mGlu5; saturating concentration (10 μM)
  inhibition of mGlu5 photoaffinity labeling of the clickable photoprobes: did not inhibit
